Laboratory results published in ChEMBL document CHEMBL1909633, “Pseudoguaianolides and guaianolides from Inula hupehensis as potential anti-inflammatory agents” (J Nat Prod, 2011).

Key:
RAW264.7 [1] = experiment: Antiinflammatory action in mouse RAW264.7 cells assessed as inhibition of LPS-induced nitric oxide production treated 30 mins before LPS challenge measured after 24 hrs by griess reaction; type: functional, cell-based
Summary of the method: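 RAW264.7 macrophages seeded at 2 × 10^5 cells/well, pretreated 30 min with samples over 0.1–50.0 μM, then stimulated with LPS 1 μg/mL for 24 h. NO quantified as nitrite in culture supernatant using Griess reagent; IC50 derived.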

RAW264.7 [2] = experiment: Cytotoxicity against mouse RAW264.7 cells after 24 hrs by MTT assay; type: cell-based; settings: raw264.7, 24 h
Summary of the method: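 RAW264.7 macrophages, cultured and treated alongside the LPS (1 μg/mL, 24 h) NO assay with sample pretreatment of 30 min; viability read by MTT reduction.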

Compound | IC50 (RAW264.7 [1]) | Activity (RAW264.7 [2])
C=C1C(=O)O[C@H]2C=C(C)[C@H]3CC[C@](C)(O)[C@@H]3C[C@H]12 | 6.3 µM | Non-toxic
C[C@@H]1C[C@@H]2OC(=O)[C@@H](C)[C@H]2[C@H](O)[C@]2(C)C(=O)C=C[C@@H]12 | 10.5 µM | Non-toxic
C[C@@H]1C[C@@H]2OC(=O)[C@H](C)[C@H]2[C@H](O)[C@]2(C)C(=O)CC[C@@H]12 | 19.8 µM | Non-toxic
C=C1C(=O)O[C@H]2C[C@@H](C)[C@@H]3C=CC(=O)[C@@]3(C)[C@@H](O)[C@H]12 | 1.1 µM | Non-toxic
C=C1C[C@H]2OC(=O)C(=C)[C@H]2C[C@@H]2[C@@H]1CC[C@@]2(C)O | 8 µM | Non-toxic
C=C1C(=O)O[C@H]2C[C@@H](C)[C@@H]3C=CC(=O)[C@@]3(C)C[C@H]12 [AROMATICIN] | 8.2 µM | Non-toxic
C=C1C(=O)O[C@H]2C[C@@H](C)[C@@H]3C=CC(=O)[C@@]3(C)[C@@H](OC(C)=O)[C@H]12 [BIGELOVIN] | 0.9 µM | Non-toxic
C=C1C(=O)O[C@@H]2C[C@H](C)[C@@H]3CCC(=O)[C@@]3(C)C[C@H]12 [CONFERTIN] | 9.8 µM | Non-toxic
C=C1C(=O)O[C@H]2C[C@@H](C)[C@@H]3CCC(=O)[C@@]3(C)C[C@H]12 [GRAVEOLIDE] | 9.2 µM | Non-toxic
C=C1C(=O)O[C@H]2C[C@@](C)(O)C3=CC[C@](C)(O)[C@@H]3C[C@H]12 [GUAIANOLIDE] | 26.8 µM | Non-toxic
C=C1C(=O)O[C@H]2CC(=C)[C@H]3CC[C@@](C)(O)[C@@H]3C[C@H]12 [INUVISCOLIDE] | 21.9 µM | Non-toxic
N=C(N)NN [PIMAGEDINE] | 7.9 µM | 

Second part, led by results:

IC50 (RAW264.7 [1]) | Compound | Activity (RAW264.7 [2])
3.5 µM | C=C1C(=O)O[C@H]2[C@H]1[C@@H](O)C[C@@H](C)[C@@H]1C=CC(=O)[C@]12C | Non-toxic
6.6 µM | C=C1C(=O)O[C@H]2C[C@@H](COC(C)=O)[C@@H]3CCC(=O)[C@@]3(C)C[C@H]12 | Non-toxic
5.1 µM | C=C1C(=O)O[C@H]2C[C@@H](C)[C@@H]3[C@H](OC)CC(=O)[C@@]3(C)[C@@H](O)[C@H]12 | Non-toxic
3.8 µM | C=C1C(=O)O[C@H]2C[C@@H](C)[C@@H]3[C@H](OCC)CC(=O)[C@@]3(C)[C@@H](O)[C@H]12 | Non-toxic
2.2 µM | C=C1C(=O)O[C@H]2C[C@@H](C)[C@@H]3[C@H](OC)CC(=O)[C@@]3(C)[C@@H](OC(C)=O)[C@H]12 | Non-toxic
1.5 µM | C=C1C(=O)O[C@H]2C[C@@H](C)[C@@H]3[C@@H](OC)CC(=O)[C@@]3(C)[C@@H](OC(C)=O)[C@H]12 | Non-toxic
9.2 µM | C=C1C(=O)O[C@H]2C=C(C)[C@@H]3[C@@H]([C@@H](O)[C@H]12)[C@](C)(O)C[C@@H]3OC(C)=O | Non-toxic
17.1 µM | C=C1C(=O)O[C@H]2C=C(C)[C@H]3CC[C@@](C)(O)[C@@H]3[C@@H](OC(C)=O)[C@H]12 | Non-toxic
9.5 µM | C=C1C(=O)O[C@@H]2C[C@H](C)[C@@H]3[C@@H](O)CC(=O)[C@@]3(C)C[C@H]12 [BURRODIN] | Non-toxic
8.4 µM | C=C1C(=O)O[C@H]2C[C@@H](C)[C@@H]3CCC(=O)[C@@]3(C)[C@@H](O)[C@H]12 [CARPESIOLIN] | Non-toxic
3.9 µM | C=C1C(=O)O[C@H]2C[C@@H](C)[C@@H]3CCC(=O)[C@@]3(C)[C@@H](OC(C)=O)[C@H]12 [ERGOLIDE] | Non-toxic
9.9 µM | C=C1C(=O)O[C@@H]2CC(C)=C3[C@@H](OC(C)=O)C[C@@](C)(O)[C@@H]3C[C@H]12 [INUCHINENOLIDE B] | Non-toxic
0.6 µM | C=C1C(=O)O[C@H]2C[C@H](C)[C@@H]3C(OC(C)=O)CC(OC(C)=O)[C@@]3(C)[C@@H](O)[C@H]12 (some centres undefined) [INUCHINENOLIDE C] | Non-toxic
